What was measured:
AMPKA2 = experiment: ADP-Glo kinase luminescent assay; assay type: biochemical, human; details: 1 μM TPPU, in comparison with p38β
Method in brief: (§1)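 Test compound at 1 μM, or 0.2% PEG 400 vehicle. Incubated 1 h at room temperature, then ADP-Glo luminescence read. Staurosporine 1 μM served as reference. Activity expressed relative to vehicle. Duplicates, six independent experiments.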

CK1α1 = experiment: ADP-Glo kinase luminescent assay; assay type: biochemical, human; details: 1 μM TPPU, in comparison with p38β
Method in brief: as §1

[1] = tested on: Aβ42 neurotoxicity in SH-SY5Y cells; experiment: Anti-Aβ42 neurotoxicity assay; assay type: cell-based, human; details: 0.1 μM pretreatment 1 h then 10 μM Aβ42 72 h
sEH in SH-SY5Y cells = experiment: Cellular sEH activity in SH-SY5Y cells, [3H]-t-DPPO substrate; assay type: cell-based, human; details: 10, 100 and 1000 nM for 24 h
SH-SY5Y cells [2] = experiment: Neuronal morphology analysis under Aβ42; assay type: cell-based, human; details: 100 nM pretreatment then 10 μM Aβ42, 72 h
[3] = tested on: NF-κB (p50, p52, p65, RelB, c-Rel) in SH-SY5Y cells; experiment: Nuclear NF-κB DNA-binding ELISA; assay type: cell-based, human
[4] = tested on: Tau pS396 in SH-SY5Y cells; experiment: Anti-tau hyperphosphorylation ELISA; assay type: cell-based, human
p38β kinase = p38β kinase (Homo sapiens, UniProt Q15759); experiment: ADP-Glo kinase luminescent assay; assay type: biochemical; details: 1 μM TPPU, relative to vehicle control
Chain of p38β kinase (Q15759 whole entry): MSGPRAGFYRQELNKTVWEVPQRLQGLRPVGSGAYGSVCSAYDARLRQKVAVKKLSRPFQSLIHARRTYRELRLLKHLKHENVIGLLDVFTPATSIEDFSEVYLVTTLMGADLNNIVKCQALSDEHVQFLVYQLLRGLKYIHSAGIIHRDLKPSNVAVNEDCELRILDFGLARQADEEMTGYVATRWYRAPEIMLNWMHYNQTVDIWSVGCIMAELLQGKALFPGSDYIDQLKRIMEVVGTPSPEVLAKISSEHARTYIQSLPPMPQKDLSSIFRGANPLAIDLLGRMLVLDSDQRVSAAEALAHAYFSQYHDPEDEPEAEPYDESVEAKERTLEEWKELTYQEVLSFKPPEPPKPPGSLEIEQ

GSK-3β = GSK-3β (Homo sapiens, UniProt P49841); experiment: ADP-Glo kinase luminescent assay; assay type: biochemical; details: 1 μM TPPU, in comparison with p38β
Chain of GSK-3β (P49841 whole entry): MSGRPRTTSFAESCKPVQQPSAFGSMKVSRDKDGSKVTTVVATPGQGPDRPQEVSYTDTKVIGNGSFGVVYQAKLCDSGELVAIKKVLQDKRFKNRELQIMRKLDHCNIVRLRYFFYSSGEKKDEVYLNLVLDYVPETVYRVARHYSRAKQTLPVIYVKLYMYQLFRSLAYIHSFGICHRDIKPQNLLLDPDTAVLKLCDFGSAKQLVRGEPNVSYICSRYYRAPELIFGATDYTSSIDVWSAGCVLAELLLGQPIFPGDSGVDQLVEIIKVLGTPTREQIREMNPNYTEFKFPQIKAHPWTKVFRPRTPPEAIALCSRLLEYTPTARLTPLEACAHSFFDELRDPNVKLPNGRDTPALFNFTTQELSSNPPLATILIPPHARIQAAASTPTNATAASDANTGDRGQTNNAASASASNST

SH-SY5Y cells [5] = experiment: Cell viability / cytotoxicity MTS assay; assay type: cell-based, human; details: TPPU alone, 72 h
p38α = experiment: ADP-Glo kinase luminescent assay; assay type: biochemical, human; details: 1 μM TPPU
Method in brief: as §1

p38γ kinase = molecular target: T1, p38γ kinase (Homo sapiens, UniProt P53778); experiment: ADP-Glo kinase luminescent assay; assay type: biochemical; details: 1 μM TPPU, relative to vehicle control
T1 sequence (P53778 1-367): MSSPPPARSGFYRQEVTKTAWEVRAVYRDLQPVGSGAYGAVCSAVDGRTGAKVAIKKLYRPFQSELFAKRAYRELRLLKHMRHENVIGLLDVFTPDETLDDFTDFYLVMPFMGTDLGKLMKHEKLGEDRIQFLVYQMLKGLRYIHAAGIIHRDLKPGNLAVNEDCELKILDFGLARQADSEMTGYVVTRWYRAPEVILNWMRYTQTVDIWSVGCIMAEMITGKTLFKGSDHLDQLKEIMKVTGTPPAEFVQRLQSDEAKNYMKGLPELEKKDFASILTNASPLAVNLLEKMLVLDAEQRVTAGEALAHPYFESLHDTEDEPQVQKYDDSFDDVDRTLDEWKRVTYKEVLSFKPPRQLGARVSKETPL

p38δ = experiment: ADP-Glo kinase luminescent assay; assay type: biochemical, human; details: 1 μM TPPU
Method in brief: as §1

[6] = tested on: mitochondrial membrane potential (Δψm) in SH-SY5Y cells; experiment: JC-10 mitochondrial membrane potential assay; assay type: cell-based, human
p38α/β = details: read-out: IC50 p38α/β; cited from earlier work
sEH = details: read-out: IC50 sEH; cited from earlier work

CCC(=O)N1CCC(NC(=O)Nc2ccc(OC(F)(F)F)cc2)CC1 [TPPU]
inhibition of kinase activity (AMPKA2): weakly inhibited | inhibition of kinase activity (CK1α1): weakly inhibited | neuroprotection (cell viability) [1]: effective neuroprotection | cellular sEH activities (sEH in SH-SY5Y cells): significantly decreased cellular sEH activities in a dose-dependent manner | neuronal morphology / Aβ42 toxicity (SH-SY5Y cells [2]): effectively relieved Aβ42 toxicity | nuclear translocation of NF-κB subunits ([3]; 0.05 and 0.1 μM pretreatment 1 h then 5 μM Aβ42 8 h, p < 0.0001): inhibited nuclear translocation of all five subunits | Aβ42-induced tau phosphorylation level at pS396 ([4]; 0.01, 0.1 and 1 μM pretreatment 1 h then 10 μM Aβ42 72 h, p < 0.0001): significantly mitigated | alleviation of tau hyperphosphorylation compared with SB202190 ([4]; TPPU 0.01 μM versus SB202190 0.05 μM): stronger alleviative effect | remaining kinase activity (p38β kinase): 36% | inhibition of kinase activity (GSK-3β): weakly inhibited | tolerable and nontoxic dose (SH-SY5Y cells [5]): ≤ 1000 nM | inhibitory effect on kinase activity (p38α): not significant | remaining kinase activity (p38γ kinase): 49% | inhibitory effect on kinase activity (p38δ): not significant

N#CC(C#N)=NNc1ccc(OC(F)(F)F)cc1 [FCCP, carbonyl cyanide-4-(trifluoromethoxy)phenylhydrazone]
Δψm depolarization (reference ionophore) ([6]; FCCP 50 μM): depolarized Δψm

epoxyeicosatrienoic acids [EETs, reference compound]
neuroprotection (cell viability) [1]: effective neuroprotection | loss of Δψm induced by Aβ42 ([6]; 0.1 μM pretreatment, 10 μM Aβ42 72 h): attenuated the loss of Δψm

C[C@@H]1C[C@H]2[C@@H]3CCC4=CC(=O)C=C[C@]4(C)[C@@]3(F)[C@@H](O)C[C@]2(C)[C@@]1(O)C(=O)CO [DEX, dexamethasone, reference compound]
levels of NF-κB subunits in neuronal nuclei ([3]; 0.1 μM DEX pretreatment 1 h then 5 μM Aβ42 8 h): significantly reduced levels of all five NF-κB subunits

From article PMC7028313 (ACS chemical neuroscience, 2019)
